Laboratory results taken from ChEMBL document CHEMBL1149634, “1-Acylthiosemicarbazides, 1,2,4-triazole-5(4H)-thiones, 1,3,4-thiadiazoles and hydrazones containing 5-methyl-2-benzoxazolinones: synthesis, analgesic-anti-inflammatory and antimicrobial activities” (2007).
In brackets after ≈: the same amount, converted by molar mass.

Legend:
Staphylococcus aureus = experiment: Antibacterial activity against Staphylococcus aureus ATCC 29213 after 24 hrs by broth microdilution test; assay type: functional; conditions: ATCC 29213, 24 h
Outline: (§1)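 NCCLS broth microdilution in Mueller-Hinton broth with an inoculum of 5 × 10^5 cfu/mL. Compounds were dissolved in DMSO, diluted in sterile water, and tested as twofold dilutions from 512 to 0.5 µg/mL. Plates were incubated at 35 °C for 24 h. MIC is the lowest concentration preventing visible growth.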

Mus musculus [1] = experiment: Analgesic activity in mouse assessed as inhibition of hind paw lick at 100 mg/kg, ip by hot plate test; assay type: functional; conditions: route intraperitoneal
Mus musculus [2] = experiment: Analgesic activity in mouse assessed as inhibition of acetic acid induced-abdominal writhing at 100 mg/kg, ip by Koster test; assay type: functional; conditions: Abdomen, route intraperitoneal
Mus musculus [3] = experiment: Antiinflammatory activity against carrageenan-induced hind paw oedema in mouse assessed as inhibition of swelling thickness at 100 mg/kg, po after 90 mins; assay type: functional; conditions: 1.5 h
Outline: (§2)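 Fasted mice (n = 5–6) were dosed orally with the sample in 0.5% CMC/water. One hour later, carrageenan (0.5 mg/25 µl in 154 mM saline) was injected subplantar into the right hind paw. The right-minus-left footpad thickness difference was measured with dial gauge callipers every 90 min over 6 h. Inhibition % is calculated versus vehicle control; mean ± SEM, Student's t test.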

Mus musculus [4] = experiment: Antiinflammatory activity against carrageenan-induced hind paw oedema in mouse assessed as swelling thickness at 50 mg/kg, po after 90 mins; assay type: functional; outline: as §2
Mus musculus [5] = experiment: Antiinflammatory activity against carrageenan-induced hind paw oedema in mouse assessed as inhibition of swelling thickness at 200 mg/kg, po after 90 mins; assay type: functional; conditions: 1.5 h; outline: as §2
Mus musculus [6] = experiment: Antiinflammatory activity against carrageenan-induced hind paw oedema in mouse assessed as inhibition of swelling thickness at 100 mg/kg, po after 180 mins; assay type: functional; conditions: 3 h; outline: as §2
Mus musculus [7] = experiment: Antiinflammatory activity against carrageenan-induced hind paw oedema in mouse assessed as swelling thickness at 50 mg/kg, po after 180 mins; assay type: functional; outline: as §2
Mus musculus [8] = experiment: Antiinflammatory activity against carrageenan-induced hind paw oedema in mouse assessed as inhibition of swelling thickness at 100 mg/kg, po after 270 mins; assay type: functional; conditions: 4.5 h; outline: as §2
Mus musculus [9] = experiment: Antiinflammatory activity against carrageenan-induced hind paw oedema in mouse assessed as swelling thickness at 50 mg/kg, po after 270 mins; assay type: functional; outline: as §2
Mus musculus [10] = experiment: Antiinflammatory activity against carrageenan-induced hind paw oedema in mouse assessed as inhibition of swelling thickness at 200 mg/kg, po after 270 mins; assay type: functional; conditions: 4.5 h; outline: as §2
Mus musculus [11] = experiment: Antiinflammatory activity against carrageenan-induced hind paw oedema in mouse assessed as inhibition of swelling thickness at 100 mg/kg, po after 360 mins; assay type: functional; conditions: 6 h; outline: as §2
Mus musculus [12] = experiment: Antiinflammatory activity against carrageenan-induced hind paw oedema in mouse assessed as swelling thickness at 50 mg/kg, po after 360 mins; assay type: functional; outline: as §2
Mus musculus [13] = experiment: Antiinflammatory activity against carrageenan-induced hind paw oedema in mouse assessed as inhibition of swelling thickness at 200 mg/kg, po after 360 mins; assay type: functional; conditions: 6 h; outline: as §2
Enterococcus faecalis = experiment: Antibacterial activity against Enterococcus faecalis ATCC 29212 after 24 hrs by broth microdilution test; assay type: functional; conditions: ATCC 29212, 24 h; outline: as §1
Escherichia coli = experiment: Antibacterial activity against Escherichia coli ATCC 25922 after 24 hrs by broth microdilution test; assay type: functional; conditions: ATCC 25922, 24 h; outline: as §1
Pseudomonas aeruginosa = experiment: Antibacterial activity against Pseudomonas aeruginosa ATCC 27853 after 24 hrs by broth microdilution test; assay type: functional; conditions: ATCC 27853, 24 h; outline: as §1
Candida albicans = experiment: Antifungal activity against Candida albicans ATCC 90028 after 48 hrs by broth microdilution test; assay type: functional; conditions: ATCC 90028, 48 h
Outline: (§3)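 Yeasts tested by NCCLS M27-A broth microdilution in RPMI 1640 (with L-glutamine, without sodium bicarbonate) with an inoculum of 0.5–2.5 × 10^3 cfu/mL. Compounds were prepared from DMSO solution diluted in water as twofold dilutions from 512 to 0.5 µg/mL. Plates were incubated at 35 °C for 48 h. MIC is the lowest concentration giving no visible growth.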

Pichia kudriavzevii = experiment: Antifungal activity against Candida krusei ATCC 6258 after 48 hrs by broth microdilution test; assay type: functional; conditions: ATCC 6258, 48 h; outline: as §3
Candida parapsilosis = experiment: Antifungal activity against Candida parapsilosis ATCC 22019 after 48 hrs by broth microdilution test; assay type: functional; conditions: Lodderomyces parapsilosis, ATCC 22019, 48 h; outline: as §3
Mus musculus [14] = experiment: Antiinflammatory activity against carrageenan-induced hind paw oedema in mouse assessed as inhibition of swelling thickness at 200 mg/kg, po after 180 mins; assay type: functional; conditions: 3 h; outline: as §2
Mus musculus [15] = experiment: Toxicity in mouse assessed as ulceration effect at 200 mg/kg; assay type: functional, organism-based; parameters: dose 200 mg/kg
Outline: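 Mice given 200 mg/kg orally in the carrageenan oedema study were killed under deep ether anaesthesia 6 h after treatment. Stomachs were opened along the greater curvature and examined under a dissecting microscope for lesions or bleeding. Result is expressed as the ratio of ulcerated animals per group.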

Mus musculus [16] = experiment: Antiinflammatory activity against carrageenan-induced hind paw oedema in mouse assessed as swelling thickness at 100 mg/kg, po after 270 mins; assay type: functional; outline: as §2
Mus musculus [17] = experiment: Antiinflammatory activity against carrageenan-induced hind paw oedema in mouse assessed as swelling thickness at 100 mg/kg, po after 360 mins; assay type: functional; outline: as §2
Mus musculus [18] = experiment: Antiinflammatory activity against carrageenan-induced hind paw oedema in mouse assessed as swelling thickness at 200 mg/kg, po after 360 mins; assay type: functional; outline: as §2

Row | Structure (SMILES) | MIC (Staphylococcus aureus) [µg/mL] | inhibition in vivo at 100 mg/kg (Mus musculus [1]) [%] | inhibition in vivo at 100 mg/kg (Mus musculus [2]) [%] | inhibition in vivo at 100 mg/kg (Mus musculus [3]) [%] | Activity (Mus musculus [4]) [%] | inhibition in vivo at 200 mg/kg (Mus musculus [5]) [%] | inhibition in vivo at 100 mg/kg (Mus musculus [6]) [%] | Activity (Mus musculus [7]) [%] | inhibition in vivo at 100 mg/kg (Mus musculus [8]) [%] | Activity (Mus musculus [9]) [%] | inhibition in vivo at 200 mg/kg (Mus musculus [10]) [%] | Activity (Mus musculus [12]) [%] | inhibition in vivo at 200 mg/kg (Mus musculus [13]) [%] | MIC (Enterococcus faecalis) [µg/mL] | MIC (Escherichia coli) [µg/mL] | MIC (Pseudomonas aeruginosa) [µg/mL] | MIC (Candida albicans) [µg/mL] | MIC (Pichia kudriavzevii) [µg/mL] | MIC (Candida parapsilosis) [µg/mL] | inhibition in vivo at 200 mg/kg (Mus musculus [14]) [%] | other results
1 | CC1(C)S[C@@H]2[C@H](NC(=O)[C@H](N)c3ccccc3)C(=O)N2[C@H]1C(=O)O [AMPICILLIN] | 1 (≈ 2.86 µM) |  |  |  |  |  |  |  |  |  |  |  |  |  |  |  |  |  |  |  | 
2 | Cc1ccc2oc(=O)n(CC(=O)NN)c2c1 | 256 (≈ 1160 µM) | 42 | 73.8 | 84.8 | 92.1 | 65.1 | 70.5 | 88.7 | 39.4 | 108.4 | 54.7 | 101.1 | 51.6 | 512 (≈ 2310 µM) | 256 (≈ 1160 µM) | 256 (≈ 1160 µM) | 128 (≈ 579 µM) | 128 (≈ 579 µM) | 128 (≈ 579 µM) |  | inhibition in vivo at 100 mg/kg (Mus musculus [11]): 27.4%
3 | Cc1ccc2oc(=O)n(CC(=O)N/N=C/c3ccc(Cl)cc3)c2c1 | > 512 | 50.7 | 62.5 | 64.7 | 72.5 | 17.1 | 5.1 | 89 | 5.3 | 111.8 | 17.2 | 107 | 7.7 | > 512 | > 512 | > 512 | 128 (≈ 372 µM) | 256 (≈ 745 µM) | 256 (≈ 745 µM) | 22.8 | inhibition in vivo at 100 mg/kg (Mus musculus [11]): 4.3%
4 | Cc1ccc2oc(=O)n(Cc3n[nH]c(=S)n3-c3ccccc3)c2c1 | 256 (≈ 757 µM) | 13 | 49.6 | 79.8 | 122.8 | 53.2 | 63.3 | 115.5 | 31.8 | 157.3 | 16.7 | 147.2 | 5.5 | 256 (≈ 757 µM) | 256 (≈ 757 µM) | 256 (≈ 757 µM) | 128 (≈ 378 µM) | 128 (≈ 378 µM) | 128 (≈ 378 µM) | 47.7 | inhibition in vivo at 100 mg/kg (Mus musculus [11]): 27.4%; Activity (Mus musculus [15]): Not toxic
5 | Cc1ccc2oc(=O)n(CC(=O)N/N=C/c3ccccc3)c2c1 | 256 (≈ 828 µM) | 23.9 | 62.5 | 79.8 | 98.3 | 63.5 | 30 | 100.1 |  | 108.8 | 27.2 | 115 |  | 512 (≈ 1660 µM) | 256 (≈ 828 µM) | 256 (≈ 828 µM) | 128 (≈ 414 µM) | 128 (≈ 414 µM) | 128 (≈ 414 µM) | 37.8 | Activity (Mus musculus [16]): 95.4%; Activity (Mus musculus [17]): 84.5%
6 | CCCNC(=S)NNC(=O)Cn1c(=O)oc2ccc(C)cc21 | 256 (≈ 794 µM) | 18.1 | 59.7 | 79.8 | 147.3 | 29.1 | 46.1 | 147.1 | 13 | 188.2 | 11.1 | 176.7 | 6.6 | 512 (≈ 1590 µM) | 256 (≈ 794 µM) | 512 (≈ 1590 µM) | 256 (≈ 794 µM) | 256 (≈ 794 µM) | 256 (≈ 794 µM) | 25.1 | Activity (Mus musculus [17]): 80.6%
7 | CNC(=S)NNC(=O)Cn1c(=O)oc2ccc(C)cc21 | 512 (≈ 1740 µM) | 23.9 | 61.7 | 64.7 | 118.2 | 58 | 33.8 | 125.2 |  | 187.2 | 35.2 | 188.9 | 27.5 | 256 (≈ 870 µM) | 256 (≈ 870 µM) | 128 (≈ 435 µM) | 128 (≈ 435 µM) | 128 (≈ 435 µM) | 128 (≈ 435 µM) |  | Activity (Mus musculus [15]): Not toxic; Activity (Mus musculus [17]): 85.8%
8 | CNc1nnc(Cn2c(=O)oc3ccc(C)cc32)s1 | 512 (≈ 1850 µM) | 54.3 | 73.8 | 62.7 | 66 | 63.5 | 21.4 | 101.3 |  | 106.8 | 33.3 | 96 | 14.5 | 512 (≈ 1850 µM) | 512 (≈ 1850 µM) | 512 (≈ 1850 µM) | 256 (≈ 926 µM) | 256 (≈ 926 µM) | 256 (≈ 926 µM) | 46.9 | Activity (Mus musculus [16]): 110.4%; Activity (Mus musculus [17]): 106.7%
9 | Cc1ccc2oc(=O)n(Cc3n[nH]c(=S)n3C)c2c1 | > 512 | 2.2 | 49.6 | 79.8 | 67.5 | 42 | 11.8 | 85.1 | 14.8 | 120.7 | 15.8 | 97.8 |  | > 512 | 512 (≈ 1850 µM) | 512 (≈ 1850 µM) | 512 (≈ 1850 µM) | 512 (≈ 1850 µM) | 256 (≈ 926 µM) | 38.6 | inhibition in vivo at 100 mg/kg (Mus musculus [11]): 27.4%; Activity (Mus musculus [15]): Not toxic; Activity (Mus musculus [18]): 79.1%
10 | Cc1ccc2oc(=O)n(CC(=O)NNC(=S)Nc3ccccc3)c2c1 | 256 (≈ 718 µM) | 23.9 | 55.6 | 79.8 |  | 40.3 | 31.3 | 140.9 |  | 162.6 | 30.5 | 153.3 | 34.1 | 512 (≈ 1440 µM) | 256 (≈ 718 µM) | 256 (≈ 718 µM) | 256 (≈ 718 µM) | 256 (≈ 718 µM) | 128 (≈ 359 µM) | 53.4 | Activity (Mus musculus [15]): Not toxic; Activity (Mus musculus [16]): 92%; Activity (Mus musculus [17]): 79.2%
11 | OC(Cn1cncn1)(Cn1cncn1)c1ccc(F)cc1F [FLUCONAZOLE] |  |  |  |  |  |  |  |  |  |  |  |  |  |  |  |  | 1 (≈ 3.27 µM) | 64 (≈ 209 µM) | 8 (≈ 26.1 µM) |  | 
12 | CCNC(=S)NNC(=O)Cn1c(=O)oc2ccc(C)cc21 | 256 (≈ 830 µM) | 18.1 | 44.4 | 57.1 | 116.7 | 19.4 | 36.3 | 21.5 | 35.6 | 139.1 | 27.8 | 127.8 | 47.2 | 512 (≈ 1660 µM) | 256 (≈ 830 µM) | 512 (≈ 1660 µM) | 256 (≈ 830 µM) | 256 (≈ 830 µM) | 256 (≈ 830 µM) | 54.6 | inhibition in vivo at 100 mg/kg (Mus musculus [11]): 29.3%; Activity (Mus musculus [15]): Not toxic
